Calls of active or inactive are those of the source. The rule behind the calls is not given here.
Experiments:
NCI-H226 = assay: Cytotoxicity against human NCI-H226 cells assessed as reduction in cell viability by MTT assay; assay type: cell-based
Summary of the method: (§1)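 Cells cultured in MEM or RPMI1640 with 10% FBS, 37 °C, 5% CO₂. After compound exposure, 5 µg/ml MTT in MEM for 2 h at 37 °C, then solubilized overnight at 37 °C (40% DMF, 20% SDS); absorbance at 570 nm. IC50 taken from linear portion of curve as concentration cutting absorbance 50% versus control.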

[1] = target: T1, Nuclear factor erythroid 2-related factor 2 (Homo sapiens) (UniProt Q16236); assay: Activation of Nrf2 in human NPC-TW01 or HONE1 cells expressing ARE-luciferase at 20 uM incubated for 16 hrs by luciferase reporter gene assay relative to untreated control; assay type: cell-based
T1 sequence (whole entry): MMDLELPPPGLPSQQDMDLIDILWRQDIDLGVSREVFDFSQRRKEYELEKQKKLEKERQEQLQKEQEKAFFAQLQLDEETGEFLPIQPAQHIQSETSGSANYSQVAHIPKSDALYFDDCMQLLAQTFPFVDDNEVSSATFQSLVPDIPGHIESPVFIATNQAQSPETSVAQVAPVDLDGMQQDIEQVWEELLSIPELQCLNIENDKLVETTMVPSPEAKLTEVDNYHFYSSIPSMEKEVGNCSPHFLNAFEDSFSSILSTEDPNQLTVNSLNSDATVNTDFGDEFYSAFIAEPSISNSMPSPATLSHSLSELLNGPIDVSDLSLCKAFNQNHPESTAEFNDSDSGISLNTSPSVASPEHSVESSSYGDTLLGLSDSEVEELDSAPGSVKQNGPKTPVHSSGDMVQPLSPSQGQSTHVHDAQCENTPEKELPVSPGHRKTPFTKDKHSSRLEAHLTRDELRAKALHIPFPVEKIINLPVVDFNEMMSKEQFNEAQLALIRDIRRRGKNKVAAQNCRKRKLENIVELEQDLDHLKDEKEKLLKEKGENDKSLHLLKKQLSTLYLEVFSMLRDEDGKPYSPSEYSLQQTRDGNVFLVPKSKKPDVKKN

[2] = Cytotoxicity against human NPC-TW01 cells assessed as reduction in cell viability by MTT assay; assay type: cell-based; summary of the method: as §1
Jurkat = assay: Cytotoxicity against human Jurkat cells assessed as reduction in cell viability by MTT assay; assay type: cell-based; summary of the method: as §1
NPC-TW01 [3] = assay: Inhibition of H2O2-induced intracellular oxidative stress in human NPC-TW01 cells expressing pGL4-9ARE at 20 uM pre-treated for 6 hrs before H2O2 challenge for 16 hrs by DCFH-DA dye based flow cytometry; assay type: functional, cell-based
Summary of the method: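 TW01-pGL4-9ARE cells, 1 × 10⁵ per well, grown overnight, pre-treated 20 µM for 6 h, then 500 µM H2O2 for 16 h. Stained with 20 µM DCFH-DA 30 min at 37 °C, resuspended in PBS, analysed by flow cytometry; geometric mean fluorescence reported, p < 0.05 versus H2O2 alone.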

NPC-TW01 [4] = assay: Effect on Nrf2 protein expression in human NPC-TW01 cells expressing pGL4-9ARE incubated for 6 and 12 hrs by Western blot method; assay type: functional, cell-based
Summary of the method: (§2)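 TW01-pGL4-9ARE cells treated and harvested at set times; lysed in NP-40 buffer with phosphatase/protease inhibitors, protein by BCA. 40 µg lysate on 10% SDS-PAGE, PVDF transfer, 5% BSA/TBS-Tween block; primary antibodies (p-Nrf2 Ser40, total Nrf2, actin) overnight at 4 °C, HRP secondary 1 h room temperature; imaged by chemiluminescence imager.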

[5] = target: T1, Nuclear factor erythroid 2-related factor 2 (Homo sapiens); assay: Activation of Nrf2 in human NPC-TW01 or HONE1 cells expressing ARE-luciferase at 20 uM incubated for 16 hrs in presence of PKC signaling inhibitor staurosporine by luciferase reporter gene assay relative to untreated control; assay type: cell-based
[6] = target: T1, Nuclear factor erythroid 2-related factor 2 (Homo sapiens); assay: Induction of Nrf2 Ser40 phosphorylation in human NPC-TW01 cells expressing pGL4-9ARE incubated for 6 and 12 hrs by Western blot method; assay type: cell-based; summary of the method: as §2

`O/N=C(\COc1ccc2ccccc2c1)c1ccc(C(F)(F)F)cc1` gave an IC50 (NCI-H226) of 34.1 µM, a fold change (FC) [1] of 1.05 and an IC50 [2] of 30.7 µM. It also gave an IC50 (Jurkat) of 36.2 µM.

With `CC(C)(C)c1cc(O)ccc1O` the fold change (FC) [1] was 1.77.

For `O/N=C(\COc1ccc2ccccc2c1)c1ccc(Br)cc1`, the IC50 (NCI-H226) was 39.1 µM, the fold change (FC) [1] was 0.95 and the IC50 [2] was 27.9 µM. The IC50 (Jurkat) was 47.2 µM.

Compound `O/N=C(\COc1cccc2ccccc12)c1ccc(Br)cc1` has an IC50 (NCI-H226) greater than 50 µM, a fold change (FC) [1] of 1.03 and an IC50 [2] greater than 50 µM. It also gave an IC50 (Jurkat) greater than 50 µM.

`O/N=C(\COc1cccc2ccccc12)c1ccc(Cl)cc1` showed an IC50 (NCI-H226) greater than 50 µM, a fold change (FC) [1] of 1 and an IC50 [2] greater than 50 µM. For the same compound, the IC50 (Jurkat) was greater than 50 µM.

`O/N=C(\COc1ccc2ccccc2c1)c1ccc2ccccc2c1` gave an IC50 (NCI-H226) of 37.1 µM, a fold change (FC) [1] of 1.36 and an IC50 [2] greater than 50 µM. The IC50 (Jurkat) was 24.3 µM.

In the case of `COc1ccc(OC)c(/C(COc2cccc3ccccc23)=N/O)c1`, the IC50 (NCI-H226) is reported as 41.5 µM, the fold change (FC) [1] is reported as 0.93 and the IC50 [2] is reported as 32.3 µM. It also gave an IC50 (Jurkat) greater than 50 µM.

With `O/N=C(\COc1ccc2ccccc2c1)c1ccc(Cl)cc1` the IC50 (NCI-H226) was 34.9 µM, the fold change (FC) [1] was 1.07 and the IC50 [2] was 26 µM. It also gave an IC50 (Jurkat) of 37.3 µM.

With `C/C(COc1cccc2ccccc12)=N\O` the IC50 (NCI-H226) was greater than 50 µM, the fold change (FC) [1] was 1.17 and the IC50 [2] was greater than 50 µM. It also gave an IC50 (Jurkat) greater than 50 µM.

Compound `COc1ccc(OC)c(/C(COc2ccc3ccccc3c2)=N/O)c1` has an IC50 (NCI-H226) of 8.6 µM, a fold change (FC) [1] of 0.65 and an IC50 [2] of 16.7 µM. The IC50 (Jurkat) was 10.1 µM.

Compound `COc1ccc(/C(COc2cccc3ccccc23)=N/O)cc1` has an IC50 (NCI-H226) of 36.7 µM, a fold change (FC) [1] of 1.1 and an IC50 [2] of 32.3 µM. The IC50 (Jurkat) was 31.8 µM.

With `O/N=C(\COc1ccc2ccccc2c1)c1ccc(F)c(F)c1` the IC50 (NCI-H226) was 42.8 µM, the fold change (FC) [1] was 1.42 and the IC50 [2] was 36.1 µM. It also gave an IC50 (Jurkat) of 44.6 µM.

With `O/N=C(\COc1ccc2ccccc2c1)c1ccc(F)cc1` the IC50 (NCI-H226) was greater than 50 µM, the fold change (FC) [1] was 2.61 and the inhibition (NPC-TW01 [3]) was “Active”. The Activity (NPC-TW01 [4]) was “inactive”, the Activity [5] was “inactive” and the IC50 [2] was greater than 50 µM. The Activity [6] was “Active” and the IC50 (Jurkat) was greater than 50 µM.

In the case of `O/N=C(\COc1cccc2ccccc12)c1ccc(C(F)(F)F)cc1`, the IC50 (NCI-H226) is reported as greater than 50 µM, the fold change (FC) [1] is reported as 1.01 and the IC50 [2] is reported as 46.4 µM. For the same compound, the IC50 (Jurkat) was greater than 50 µM.

In the case of `COc1ccc(/C(COc2ccc3ccccc3c2)=N/O)cc1`, the IC50 (NCI-H226) is reported as greater than 50 µM, the fold change (FC) [1] is reported as 1.65 and the inhibition (NPC-TW01 [3]) is reported as “Active”. For the same compound, the Activity (NPC-TW01 [4]) was “inactive”, the Activity [5] was “inactive” and the IC50 [2] was greater than 50 µM. For the same compound, the Activity [6] was “Active” and the IC50 (Jurkat) was 35.8 µM.

In the case of `O/N=C(\COc1ccc2ccccc2c1)c1ccc(-c2ccccc2)cc1`, the IC50 (NCI-H226) is reported as greater than 50 µM, the fold change (FC) [1] is reported as 1.18 and the IC50 [2] is reported as greater than 50 µM. For the same compound, the IC50 (Jurkat) was greater than 50 µM.

With `O/N=C(\COc1ccc2ccccc2c1)c1ccccc1` the IC50 (NCI-H226) was greater than 50 µM, the fold change (FC) [1] was 3.49 and the inhibition (NPC-TW01 [3]) was “Active”. The Activity (NPC-TW01 [4]) was “inactive”, the Activity [5] was “inactive” and the IC50 [2] was greater than 50 µM. The Activity [6] was “Active” and the IC50 (Jurkat) was greater than 50 µM.

`O/N=C(\COc1cccc2ccccc12)c1ccccc1` showed an IC50 (NCI-H226) of 47.1 µM, a fold change (FC) [1] of 1.14 and an IC50 [2] greater than 50 µM. For the same compound, the IC50 (Jurkat) was greater than 50 µM.

`O/N=C(\COc1cccc2ccccc12)c1ccc(F)cc1` gave an IC50 (NCI-H226) greater than 50 µM, a fold change (FC) [1] of 1.09 and an IC50 [2] greater than 50 µM. The IC50 (Jurkat) was greater than 50 µM.

With `O/N=C(\COc1cccc2ccccc12)c1ccc2ccccc2c1` the IC50 (NCI-H226) was 38.9 µM, the fold change (FC) [1] was 1.25 and the IC50 [2] was 36.1 µM. For the same compound, the IC50 (Jurkat) was greater than 50 µM.

For `O/N=C(\COc1cccc2ccccc12)c1ccc(F)c(F)c1`, the IC50 (NCI-H226) was greater than 50 µM, the fold change (FC) [1] was 0.86 and the IC50 [2] was 36.8 µM. It also gave an IC50 (Jurkat) of 42.6 µM.

For `C/C(COc1ccc2ccccc2c1)=N\O`, the IC50 (NCI-H226) was greater than 50 µM, the fold change (FC) [1] was 2.04 and the inhibition (NPC-TW01 [3]) was “Active”. The Activity (NPC-TW01 [4]) was “inactive”, the Activity [5] was “inactive” and the IC50 [2] was greater than 50 µM. The Activity [6] was “Active” and the IC50 (Jurkat) was greater than 50 µM.

With `O/N=C(\COc1cccc2ccccc12)c1ccc(-c2ccccc2)cc1` the IC50 (NCI-H226) was greater than 50 µM, the fold change (FC) [1] was 1.19 and the IC50 [2] was greater than 50 µM. It also gave an IC50 (Jurkat) greater than 50 µM.

— ChEMBL document CHEMBL3585270, “Discovery of oxime-bearing naphthalene derivatives as a novel structural type of Nrf2 activators” (Bioorg Med Chem, 2015)
